{
  "source": "ChEMBL document CHEMBL4732211",
  "about": "“Multifunctional agents based on benzoxazolone as promising therapeutic drugs for diabetic nephropathy” (Eur J Med Chem, 2021)",
  "key": {"Mus musculus [1]": {"test_system": "Mus musculus", "experiment": "Antidiabetic activity in STZ-induced Kunming mouse model of diabetes assessed as reduction in blood glucose level at 80 mg/kg, po administered QD via gavage for 4 weeks and measured at week 2 to 4", "assay_type": "functional, organism-based", "conditions": "time 2-4 weeks"}, "Mus musculus [2]": {"test_system": "Mus musculus", "experiment": "Antioxidant activity in STZ-induced diabetic Kunming mouse assessed as rise in liver MDA level at 80 mg/kg, po administered QD via gavage for 4 weeks and measured at 6 hrs post-final drug dose relative to normal group", "assay_type": "functional"}, "Brain": {"test_system": "Brain", "experiment": "Antioxidant activity in rat brain assessed as inhibition of lipid peroxidation at 50 to 100 uM by TBARS assay", "assay_type": "functional, tissue-based", "conditions": "dose 50-100 µM", "in_short": "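Rat brain freshly homogenized in ice-cold saline and centrifuged; supernatant protein measured by Coomassie. Hydroxyl radical-driven lipid peroxidation read as MDA/TBARS with a commercial kit.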"}, "[3]": {"target": "Aldo-keto reductase family 1 member B1 (Rattus norvegicus) (UniProt P07943)", "experiment": "Potency index, ratio of IC50 of epalrestat to IC50 of compound for inhibition of Wistar rat lens ALR2 using D,L-glyceraldehyde and NADPH as substrate preincubated for 10 mins followed by substrate addition and measured for 4 mins by spectrophotometric analysis", "assay_type": "tissue-based", "conditions": "time 14.0 min", "in_short": "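Aldose reductases (ALR2, ALR1) prepared from Wistar rats (200-250 g). NADPH loss followed at 340 nm for 4 min after substrate start, following 10 min preincubation. ALR2: pH 6.2 phosphate, 30 °C, NADPH 0.10 mM, D,L-glyceraldehyde 10 mM. ALR1: pH 7.2, 37 °C, NADPH 0.12 mM, D-glucuronate 20 mM. 0.5% DMSO; non-enzymatic rate subtracted. IC50 from log dose-response with ≥3 concentrations (20-80% inhibition), triplicate.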"}, "Mus musculus [4]": {"test_system": "Mus musculus", "experiment": "Antioxidant activity in STZ-induced diabetic Kunming mouse assessed as reduction in liver MDA level at 80 mg/kg, po administered QD via gavage for 4 weeks and measured at 6 hrs post-final drug dose relative to STZ-treated group", "assay_type": "functional", "conditions": "672 h"}, "Mus musculus [5]": {"test_system": "Mus musculus", "experiment": "Reno-protective activity in STZ-induced Kunming mouse model of diabetes assessed as reduction in kidney lesions and appearance of normal structure at 80 to 160 mg/kg, po administered daily via gavage for 8 weeks by H and E staining based histological analysis", "assay_type": "functional, organism-based", "conditions": "dose 80-160 mg/kg"}, "Mus musculus [6]": {"test_system": "Mus musculus", "experiment": "Antidiabetic activity in STZ-induced Kunming mouse model of diabetes assessed as reduction in blood glucose level at 80 mg/kg, po administered daily via gavage for 8 weeks and measured at week 2", "assay_type": "functional", "conditions": "336 h, time 2 weeks"}, "Mus musculus [7]": {"test_system": "Mus musculus", "experiment": "Antidiabetic activity in STZ-induced Kunming mouse model of diabetes assessed as reduction in blood glucose level at 80 mg/kg, po administered daily via gavage for 8 weeks and measured at week 6", "assay_type": "functional", "conditions": "1008 h, time 6 weeks"}, "[8]": {"target": "Aldo-keto reductase family 1 member B1 (Rattus norvegicus) (UniProt P07943)", "experiment": "Noncompetitive inhibition of Wistar rat lens ALR2 at 0.025 mM using varying level of D,L-glyeraldehyde as substrate in presence of NADPH by double reciprocal plot analysis", "assay_type": "tissue-based", "in_short": "(§1)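 Rat ALR2 kinetics run under the assay conditions with inhibitor at 10 and 5 nM. Either D,L-glyceraldehyde varied (7.5-0.94 mM) with cofactor 0.025 mM, or NADPH varied (25-3.125) with glyceraldehyde 2.5 mM. Mode assigned from double-reciprocal plots.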"}, "HEK-293T": {"test_system": "HEK-293T", "experiment": "Cytotoxicity against human HEK293T cells at 25 to 200 uM measured after 24 hrs by MTT assay", "assay_type": "cell-based", "conditions": "dose 25-200 µM", "in_short": "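293T cells seeded at 1×10^5/well and exposed to 25, 50, 100 and 200 for 24 h at 37 °C; viability by MTT kit.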"}, "Mus musculus [9]": {"test_system": "Mus musculus", "experiment": "Reno-protective activity in STZ-induced Kunming mouse model of diabetes assessed as urinary total protein excretion at 80 mg/kg, po administered daily via gavage for 8 weeks and measured at week 4 relative to control", "assay_type": "functional", "conditions": "time 4 weeks"}, "Mus musculus [10]": {"test_system": "Mus musculus", "experiment": "Reno-protective activity in STZ-induced Kunming mouse model of diabetes assessed as urinary total protein excretion at 80 mg/kg, po administered daily via gavage for 8 weeks and measured at week 6 relative to control", "assay_type": "functional", "conditions": "time 6 weeks"}, "[11]": {"target": "Aldo-keto reductase family 1 member A1 (Rattus norvegicus, UniProt P51635)", "sequence (P51635 whole entry, looked up)": "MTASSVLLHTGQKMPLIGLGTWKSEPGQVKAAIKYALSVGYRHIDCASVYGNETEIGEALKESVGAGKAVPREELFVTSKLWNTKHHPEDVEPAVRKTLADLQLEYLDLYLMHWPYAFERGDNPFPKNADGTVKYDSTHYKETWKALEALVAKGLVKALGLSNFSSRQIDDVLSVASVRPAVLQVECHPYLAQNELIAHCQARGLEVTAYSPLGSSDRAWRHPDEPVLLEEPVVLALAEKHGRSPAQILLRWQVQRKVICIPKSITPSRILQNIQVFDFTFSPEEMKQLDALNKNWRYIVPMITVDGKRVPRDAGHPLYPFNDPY", "experiment": "Inhibition of Wistar rat kidney ALR1 assessed as reduction in NADPH oxidation using sodium D-glucuronate and NADPH as substrate preincubated for 10 mins followed by substrate addition and measured for 4 mins by spectrophotometric analysis", "assay_type": "tissue-based"}, "Mus musculus [12]": {"test_system": "Mus musculus", "experiment": "Antidiabetic activity in STZ-induced Kunming mouse model of diabetes assessed as reduction in blood glucose level at 160 mg/kg, po administered daily via gavage for 8 weeks and measured at week 2", "assay_type": "functional", "conditions": "336 h, time 2 weeks"}, "Mus musculus [13]": {"test_system": "Mus musculus", "experiment": "Antidiabetic activity in STZ-induced Kunming mouse model of diabetes assessed as reduction in blood glucose level at 80 to 160 mg/kg, po administered daily via gavage for 8 weeks and measured at 2 to 5 hrs post-last drug dose", "assay_type": "functional, organism-based", "conditions": "dose 80-160 mg/kg"}, "Mus musculus [14]": {"test_system": "Mus musculus", "experiment": "Antioxidant activity in STZ-induced diabetic Kunming mouse assessed as increase in SOD level in kidney at 160 mg/kg, po administered daily via gavage for 8 weeks and measured at 6 hrs post-final drug dose", "assay_type": "functional"}, "[15]": {"target": "Aldo-keto reductase family 1 member B1 (Rattus norvegicus) (UniProt P07943)", "experiment": "Uncompetitive inhibition of Wistar rat lens ALR2 at 2.5 mM using D,L-glyeraldehyde as substrate in presence of varying levels of NADPH by double reciprocal plot analysis", "assay_type": "tissue-based", "in_short": "as §1"}, "[16]": {"experiment": "Inhibition of polyol pathway in STZ-induced Kunming mouse model of diabetes assessed as decrease in sorbitol level in kidney cortex at 80 mg/kg, po administered daily via gavage for 8 weeks and measured at 6 hrs post-final drug dose by fluorospectrophotometric analysis", "assay_type": "functional", "conditions": "1344 h"}, "Mus musculus [17]": {"test_system": "Mus musculus", "experiment": "Reno-protective activity in STZ-induced Kunming mouse model of diabetes assessed as reduction in albumin to creatinine ratio at 80 mg/kg, po administered QD via gavage for 4 weeks", "assay_type": "functional", "conditions": "672 h"}, "Mus musculus [18]": {"test_system": "Mus musculus", "experiment": "Antioxidant activity in STZ-induced diabetic Kunming mouse assessed as reduction in liver MDA level at 80 mg/kg, po administered daily via gavage for 8 weeks and measured at 6 hrs post-final drug dose relative to STZ-treated group", "assay_type": "functional", "conditions": "1344 h"}, "Mus musculus [19]": {"test_system": "Mus musculus", "experiment": "Antidiabetic activity in STZ-induced Kunming mouse model of diabetes assessed as reduction in blood glucose level at 80 mg/kg, po administered daily via gavage for 8 weeks and measured at week 4", "assay_type": "functional", "conditions": "672 h, time 4 weeks"}, "Mus musculus [20]": {"test_system": "Mus musculus", "experiment": "Antioxidant activity in STZ-induced diabetic Kunming mouse assessed as increase in SOD level in kidney at 80 mg/kg, po administered daily via gavage for 8 weeks and measured at 6 hrs post-final drug dose", "assay_type": "functional"}, "Mus musculus [21]": {"test_system": "Mus musculus", "experiment": "Antidiabetic activity in STZ-induced Kunming mouse model of diabetes assessed as improvement in glucose tolerance at 80 mg/kg, po QD administered via gavage and measured for 120 mins by intraperitoneal GTT"}, "Mus musculus [22]": {"test_system": "Mus musculus", "experiment": "Antioxidant activity in STZ-induced diabetic Kunming mouse assessed as reduction in liver MDA level at 80 mg/kg, po administered daily via gavage for 8 weeks and measured at 6 hrs post-final drug dose relative to normal group", "assay_type": "functional", "conditions": "1344 h"}, "Mus musculus [23]": {"test_system": "Mus musculus", "experiment": "Reno-protective activity in STZ-induced Kunming mouse model of diabetes assessed as urinary total protein excretion at 160 mg/kg, po administered daily via gavage for 8 weeks and measured at week 4 relative to control", "assay_type": "functional", "conditions": "time 4 weeks"}, "Mus musculus [24]": {"test_system": "Mus musculus", "experiment": "Antidiabetic activity in STZ-induced Kunming mouse model of diabetes assessed as reduction in blood glucose level at 80 mg/kg, po administered daily via gavage for 8 weeks and measured at week 8", "assay_type": "functional", "conditions": "1344 h"}},
  "note": "Activity calls are given as the source filed them. No cut-off for these calls is given here.",
  "data": [
    {"smiles": "COc1cc(/C=C/c2cccc3c2oc(=O)n3CC(=O)O)ccc1O", "values": [
      {"measurement": "Activity", "setting": "Mus musculus [1]", "value": "Active"},
      {"measurement": "Activity", "setting": "Mus musculus [2]", "value": 15, "unit": "%"},
      {"measurement": "Activity", "setting": "Brain", "value": "Active"},
      {"measurement": "Ratio IC50", "setting": "[3]", "value": 15},
      {"measurement": "inhibition in vivo at 80 mg/kg", "setting": "Mus musculus [4]", "value": 54, "unit": "%"},
      {"measurement": "Activity", "setting": "Mus musculus [5]", "value": "Active"},
      {"measurement": "inhibition in vivo at 80 mg/kg", "setting": "Mus musculus [6]", "value": 18, "unit": "%"},
      {"measurement": "inhibition in vivo at 80 mg/kg", "setting": "Mus musculus [7]", "value": 19, "unit": "%"},
      {"measurement": "inhibition", "setting": "[8]", "value": "Active"},
      {"measurement": "Activity", "setting": "HEK-293T", "value": "Non-Toxic"},
      {"measurement": "Activity", "setting": "Mus musculus [9]", "value": 78, "unit": "%"},
      {"measurement": "Activity", "setting": "Mus musculus [10]", "value": 50, "unit": "%"},
      {"measurement": "IC50", "setting": "[11]", "value": 4.9, "unit": "µM"},
      {"measurement": "inhibition in vivo at 160 mg/kg", "setting": "Mus musculus [12]", "value": 35, "unit": "%"},
      {"measurement": "Activity", "setting": "Mus musculus [13]", "value": "Active"},
      {"measurement": "Activity", "setting": "Mus musculus [14]", "value": 38, "unit": "%"},
      {"measurement": "inhibition", "setting": "[15]", "value": "Active"},
      {"measurement": "inhibition in vivo at 80 mg/kg", "setting": "[16]", "value": 19, "unit": "%"},
      {"measurement": "inhibition in vivo at 80 mg/kg", "setting": "Mus musculus [17]", "value": 57, "unit": "%"},
      {"measurement": "inhibition in vivo at 80 mg/kg", "setting": "Mus musculus [18]", "value": 67, "unit": "%"},
      {"measurement": "inhibition in vivo at 80 mg/kg", "setting": "Mus musculus [19]", "value": 24, "unit": "%"},
      {"measurement": "Activity", "setting": "Mus musculus [20]", "value": 177, "unit": "%"},
      {"measurement": "Activity", "setting": "Mus musculus [21]", "value": "Active"},
      {"measurement": "inhibition in vivo at 80 mg/kg", "setting": "Mus musculus [22]", "value": 16, "unit": "%"},
      {"measurement": "Activity", "setting": "Mus musculus [23]", "value": 93, "unit": "%"},
      {"measurement": "inhibition in vivo at 80 mg/kg", "setting": "Mus musculus [24]", "value": 9, "unit": "%"}
    ]}
  ]
}
